Measurements as given in ChEMBL document CHEMBL1152296, “Fragment-based design of small molecule X-linked inhibitor of apoptosis protein inhibitors” (J Med Chem, 2008).
Blank lines part the entries; values can stand above or below the compound they belong to. Active and inactive are the calls of the source. The calls are words filed in the database; no cut-off is given here.

What was measured:
MDA-MB-231 [1] = assay: Sensitization of 120 ng/mL TRAIL-induced apoptosis in human MDA-MB-231 cells assessed as combination index at 12 uM after 24 hrs by ATPlite assay; type: functional
MDA-MB-231 [2] = assay: Sensitization of 130 ng/mL TRAIL-induced apoptosis in human MDA-MB-231 cells assessed as combination index at 13 uM after 24 hrs by ATPlite assay; type: functional
MEF [3] = assay: Inhibition of wild type MEF proliferation assessed as cell viability at 5 to 45 uM after 24 hrs by ATPlite assay relative to control; type: cell-based; conditions: mouse
[4] = Stability in human plasma by LC/MS/MS analysis; type: ADME, cell-free; conditions: read-out: Stability
Summary of the method: (§1)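 Incubation in human plasma at 37 °C for 15, 60 and 120 min. Quantitation by LC/MS/MS in MRM mode, with results expressed as percent remaining of initial concentration.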

Plasma = assay: Stability in human plasma assessed as compound remaining by LC/MS/MS analysis; type: ADME, cell-free; summary of the method: as §1
[5] = Metabolic stability in liver microsomes assessed as half life after 30 mins by LC/MS/MS analysis in presence of NADPH; type: ADME, Microsome
[6] = Metabolic stability in liver microsomes assessed as intrinsic clearance after 30 mins by LC/MS/MS analysis in presence of NADPH; type: ADME, Microsome; conditions: 0.5 h
[7] = Permeability by PAMPA method; type: ADME
[8] = Apparent solubility after 1 day by nephelometry-based method; type: physicochemical
Summary of the method: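 DMSO stock at 10 mM prepared on day 1. Tested at 8 concentrations in triplicate. Assay run on day 1 and read on day 2.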

MEF [9] = assay: Inhibition of XIAP knockout MEF proliferation assessed as cell viability after 24 hrs by ATPlite assay relative to control; type: functional, cell-based; conditions: Mus musculus
MDA-MB-231 [10] = assay: Increase in caspase-3 activation in human MDA-MB-231 cells at 5 to 20 uM after 24 hrs by MSD assay; type: functional, cell-based
MDA-MB-231 [11] = assay: Sensitization of 50 ng/mL TRAIL-induced apoptosis in human MDA-MB-231 cells assessed as combination index at 5 uM after 24 hrs by ATPlite assay; type: functional
MDA-MB-231 [12] = assay: Sensitization of 90 ng/mL TRAIL-induced apoptosis in human MDA-MB-231 cells assessed as combination index at 9 uM after 24 hrs by ATPlite assay; type: functional
MDA-MB-231 [13] = assay: Sensitization of 100 ng/mLTRAIL-induced apoptosis in human MDA-MB-231 cells assessed as combination index at 10 uM after 24 hrs by ATPlite assay; type: functional
MDA-MB-231 [14] = assay: cells; conditions: Homo sapiens, MDA-MB-231, 48 h
[15] = biological target: E3 ubiquitin-protein ligase XIAP (Homo sapiens, UniProt P98170); assay: Binding affinity to histidine6-tagged human XIAP Bir3 domain expressed in Escherichia coli BL21(DE3)
Summary of the method: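 Binding to 15N-labelled Bir3 was measured by 2D [15N,1H]-HSQC NMR titration at 300 K. Samples held 0.1 mM protein in 100 mM potassium phosphate pH 7.0 with 5% DMSO and 7% D2O. At least six ligand concentrations were used. Kd came from a non-linear least-squares fit of fractional shift change (p) against ligand concentration.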

Sequence of E3 ubiquitin-protein ligase XIAP (P98170 whole entry, the tested form may be a part): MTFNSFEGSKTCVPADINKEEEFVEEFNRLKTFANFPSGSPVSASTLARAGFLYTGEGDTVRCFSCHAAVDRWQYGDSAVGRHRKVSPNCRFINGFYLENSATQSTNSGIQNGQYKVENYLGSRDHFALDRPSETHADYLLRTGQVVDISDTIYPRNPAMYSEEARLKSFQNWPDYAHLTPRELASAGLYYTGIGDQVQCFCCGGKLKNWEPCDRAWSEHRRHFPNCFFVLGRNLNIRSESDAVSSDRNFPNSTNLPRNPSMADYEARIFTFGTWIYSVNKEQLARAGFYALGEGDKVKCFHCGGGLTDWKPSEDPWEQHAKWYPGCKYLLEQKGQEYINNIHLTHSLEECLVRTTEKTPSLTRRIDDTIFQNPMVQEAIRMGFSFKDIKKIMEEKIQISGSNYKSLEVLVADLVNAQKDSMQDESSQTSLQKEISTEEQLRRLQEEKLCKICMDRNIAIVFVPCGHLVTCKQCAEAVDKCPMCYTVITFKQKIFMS

half-life [4]: > 120 min | Stability (Plasma): 93.9% | half-life [5]: 14.5 min | clearance [6]: 47.7 µL/min/mg | permeability [7]: 27% | solubility kinetic at 24 h [8]: > 100 µg/mL
SMILES: CN[C@@H](C)C(=O)Nc1ccc(Oc2ccc(OC)cc2)c(C(=O)NCc2csc(-c3cccs3)n2)c1
Activity (MDA-MB-231 [1]): 0.27 | Activity (MDA-MB-231 [2]): 0.32 | Activity (MEF [3]): Toxic | Activity (MEF [9]): Active | Activity (MDA-MB-231 [10]): Active | Activity (MDA-MB-231 [11]): 0.44 | Activity (MDA-MB-231 [12]): 0.4 | Activity (MDA-MB-231 [13]): 0.41

IC50 (MDA-MB-231 [14]): > 50 µM
SMILES: CC[C@H](C)[C@H](NC(=O)[C@@H]1CCCN1C(=O)[C@@H](NC(=O)[C@H](C)N)C(C)C)C(=O)O

Kd [15]: 200 µM
SMILES: C[C@H](N)C(=O)Nc1ccc(Oc2ccccc2Cl)cc1
